Screens (PubChem)
Hits are enriched below; roughly 1.9% of the tested compounds scored in any of these assays.
APP transl inh: APP translation inhibition | SH-SY5Y APP 5'UTR-luciferase reporter, luminescence | inhibition, % at 2 µM | hit rate 0.82% among 190,000 | AID 1285;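 active = inhibition above a set limit, derived from the sample mean plus 3 SD, cut at about 45% in these data; inconclusive = one replicate passes the limit while the other fails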
697 NFkB inh: inhibitors of the PMA/ionomycin-induced NF-kB reporter in 697 B cells; inhibition, % at 4 µM; 697 B-cell NF-kB luciferase reporter, 16 h; hit rate 0.33% among 330,000; in the data active = inhibition above about 35%
aSyn 5UTR inh: 5' untranslated region of α-synuclein, MLPCN primary screen; inhibition, % (tested at 7.5 µM); AID 1813; alpha-synuclein 5'UTR reporter, inhibitor activity; hit rate 0.82% among 300,000; in the data active = inhibition above about 60%; inconclusive = no clear call, values can overlap the other calls;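 note: H4 neuroglioblastoma cells stably carrying SNCA 5'UTR luciferase fusion; 0% = DMSO wells and 100% = positive control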
TAG inh: inhibitors of triacylglycerol accumulation; H9c2 cells, Nile Red lipid (TAG) fluorescence; cells loaded with 200 µM oleic acid; inhibition, % at 12.5 µM; hit rate 0.66% among 230,000;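 active = pattern-corrected inhibition of lipid staining of at least 50% with the nuclear-stain viability signal not falling by more than 50%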;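 note: 0% = DMSO wells and 100% = triacsin C control wells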
Lipid droplet: hepatic lipid droplet formation modulation; inhibition, % at 6.5 µM; AID 1656; hit rate 0.4% among 240,000; AML12 mouse hepatocytes, oleate lipid droplets, BODIPY imaging;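 active = lipid droplet intensity inhibited by at least 50%, with more than 500 cells counted; inconclusive = wells with under 300 cells, treated as cytotoxic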
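Material: mouse AML12 hepatocyte cell line, fixed after treatment; Timing: compound with oleate, overnight; Technique: high-content imaging of BODIPY-stained droplets and DAPI nuclei; Probe or stimulus: oleate, 100 µM final; Dosing: compound at 6.5 µM only.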
Jurkat NFkB inh: lowers PMA/ionomycin-induced NF-kB signal in Jurkat cells; PMA/ionomycin-induced NF-kB luciferase reporter, luminescence; inhibition, % at 4 µM; hit rate 0.53% among 330,000; AID 435003; in the data active = inhibition above about 50%
697 NFkB conf: lowers PMA/ionomycin-induced NF-kB signal in 697 B cells. 697 B-cell NF-kB luciferase, 16 h. AID 449746. hit rate 35% among 2,000. shares compounds with 697 NFkB inh. inhibition, % at 4 µM; in the data active = inhibition mostly above about 28%, no sharp cut-off; inactive = mostly below about 22%
Numbers without * were called inactive.

CCOc1ccccc1N1CCN(C(=O)c2ccc(OCC(=O)N3CCOCC3)c(OC)c2)CC1 was read as 697 NFkB inh -14, aSyn 5UTR inh 0, TAG inh 4, Lipid droplet -4 and Jurkat NFkB inh 2.
`C=CCn1c(O)c2ccc(C(=O)N=NC(=O)COc3ccc(OC)cc3)cc2c1O` gave 697 NFkB inh 15, aSyn 5UTR inh 4, TAG inh 14, Lipid droplet 11 and Jurkat NFkB inh 5.
Screening CCOc1ccc2nc(-c3ccccc3)[nH]c2c1 returned APP transl inh -142, 697 NFkB inh -298, aSyn 5UTR inh 2, TAG inh 50*, Jurkat NFkB inh -36 and 697 NFkB conf -272.
Screening O=C(O)c1cccc(Nc2ncnc3sccc23)c1 returned APP transl inh -5, 697 NFkB inh 52*, aSyn 5UTR inh -3, Lipid droplet 3, Jurkat NFkB inh -17 and 697 NFkB conf 0.
Screening Cc1nc2cc(-c3ccccc3)nn2c(C)c1CCC(=O)NCc1ccco1 returned APP transl inh 30, 697 NFkB inh 46*, aSyn 5UTR inh inconclusive, TAG inh 6, Jurkat NFkB inh 2 and 697 NFkB conf 37*.
`c1ccc(-c2noc(-c3ccc4ccccc4c3)n2)cc1` gave APP transl inh -150, 697 NFkB inh -354, aSyn 5UTR inh 77*, Jurkat NFkB inh -100 and 697 NFkB conf -359.
For Cc1cccc(/C=N\NC(=O)c2sccc2-n2cccc2)c1 the results were APP transl inh -3, 697 NFkB inh -40, aSyn 5UTR inh -15 and Jurkat NFkB inh -31.
Screening Cc1ccnc(NC(=O)Nc2ccc3c(c2)N(C)C(=O)CS3)c1 returned APP transl inh -38, 697 NFkB inh -338, aSyn 5UTR inh -97, Lipid droplet 1, Jurkat NFkB inh -77 and 697 NFkB conf -227.
COc1cccc(C(=O)Cn2c(=N)n(C)c3ccccc32)c1 was read as APP transl inh -165, 697 NFkB inh -304, aSyn 5UTR inh 86*, Jurkat NFkB inh -98 and 697 NFkB conf -273.
`COc1ccc(NC(=S)N(C)CC2COc3ccccc3O2)cc1` (stereo unspecified) gave APP transl inh -8, 697 NFkB inh -12, aSyn 5UTR inh -15, TAG inh 3, Lipid droplet -2 and Jurkat NFkB inh -1.
For CCCCCCn1c(-c2ccco2)nc2oc3cc(OC)ccc3c(=O)c2c1=O the results were APP transl inh -18, 697 NFkB inh 42*, aSyn 5UTR inh -53, Lipid droplet 9, Jurkat NFkB inh 7 and 697 NFkB conf 35*.
`CCCNC(=O)c1ccc(N2CCC3(CC2)CC(c2cccc(Br)c2)=NO3)c(NC(=O)c2ccc(Cl)c([N+](=O)[O-])c2)c1` gave 697 NFkB inh 37*, aSyn 5UTR inh -8, TAG inh 45, Jurkat NFkB inh 11 and 697 NFkB conf 26*.
For CCOC(=O)N1CCN(CC(=O)Nc2ccc([N+](=O)[O-])cc2C(=O)Nc2ccccc2F)CC1 the results were APP transl inh 7, 697 NFkB inh 38*, aSyn 5UTR inh 11, TAG inh 12, Lipid droplet -5, Jurkat NFkB inh 42 and 697 NFkB conf 39*.
Screening Cc1cc(C)cc(NC(=O)c2nnn(Cc3cc(C)ccc3C)c2N)c1 returned APP transl inh 0, 697 NFkB inh 38*, aSyn 5UTR inh 50, TAG inh 14, Lipid droplet -1, Jurkat NFkB inh -8 and 697 NFkB conf 29*.
CCOc1ccc(-n2c(-c3ccccc3)c[n+]3c2CCCCC3)cc1 was read as APP transl inh -12, 697 NFkB inh 63*, aSyn 5UTR inh -10, TAG inh -35, Lipid droplet -80, Jurkat NFkB inh 17 and 697 NFkB conf 64*.
`CCN(CC)C(=O)Oc1ccc2ccccc2c1Br` gave APP transl inh -18, 697 NFkB inh -302, aSyn 5UTR inh -44, TAG inh -4, Lipid droplet -15, Jurkat NFkB inh -58 and 697 NFkB conf -253.
Screening Cc1nc(SC(C)C(=O)NCC2CCCO2)c2cc(-c3ccccc3)sc2n1 (stereo unspecified) returned 697 NFkB inh inactive, aSyn 5UTR inh -107, TAG inh 15, Jurkat NFkB inh -67 and 697 NFkB conf inactive.
Screening CCOC(=O)C1=C(COC(=O)Cc2c(F)cccc2Cl)NC(=O)NC1C (stereo unspecified) returned 697 NFkB inh 21, TAG inh -13 and Jurkat NFkB inh 13.
Screening O=C(CCc1c[nH]c2ccccc12)N1CCCCCCC1 returned 697 NFkB inh -7, aSyn 5UTR inh -26, TAG inh -10, Lipid droplet -13 and Jurkat NFkB inh -9.
COc1ccc(S(=O)(=O)N2CCC(C(=O)NCC3CC3)CC2)cc1 was read as 697 NFkB inh -28, aSyn 5UTR inh 0, Lipid droplet 0 and Jurkat NFkB inh -34.
`O=C(NCCC(F)(F)F)C1Cc2c(-c3ccccc3Oc3ccccc3)ccnc2O1` (stereo unspecified) gave TAG inh -3.
`O=P(O)(Cc1ccccc1)c1ccccc1` gave TAG inh -19.
O=C(O)c1ccc(-c2noc(-c3ccc(F)cc3)n2)cc1 was read as 697 NFkB inh -313, aSyn 5UTR inh -93, TAG inh -3, Jurkat NFkB inh -75 and 697 NFkB conf -283.
O=C(Nc1nc(-c2ccccc2)cs1)C1CCCCN1S(=O)(=O)c1ccccc1 (stereo unspecified) was read as APP transl inh 18, 697 NFkB inh -64, aSyn 5UTR inh -16, Lipid droplet 41 and Jurkat NFkB inh -12.
`CCn1c(=O)cc(OCC(=O)NCc2ccco2)c2ccccc21` gave APP transl inh 6, 697 NFkB inh 7, aSyn 5UTR inh 4, TAG inh 13 and Jurkat NFkB inh 10.
Screening Cn1cc(Br)c(C(=O)Nc2sc3c(c2C#N)CCC3)n1 returned 697 NFkB inh 13, aSyn 5UTR inh -48, TAG inh 10, Lipid droplet 2 and Jurkat NFkB inh 1.
`Cc1c(CCO)c(=O)oc2n[nH]c(-c3ccccc3)c12` gave APP transl inh -9, 697 NFkB inh 35*, aSyn 5UTR inh 13, TAG inh 1, Lipid droplet 3, Jurkat NFkB inh 5 and 697 NFkB conf 24*.
For CC(C)c1ccc(S(=O)(=O)/N=C2/C=C(Sc3ncn[nH]3)C(=O)c3ccccc32)cc1 the results were APP transl inh 34 and Lipid droplet -26.
`Cc1ccc(C(=O)N2CCCC(c3ccc(Cl)cc3)=N2)cc1` gave APP transl inh 8, 697 NFkB inh 42*, aSyn 5UTR inh -11, TAG inh -3, Lipid droplet 15, Jurkat NFkB inh -2 and 697 NFkB conf 39*.
